In ChEMBL document CHEMBL3046867, “Bioactive ryanoids from nucleophilic additions to 4,12-seco-4,12-dioxoryanodine” (J Med Chem, 1993):

How the values were obtained:
[1] = target: Ryanodine receptor 3 (Mus musculus) (UniProt A2AGL3); test: Binding affinity to ryanodine receptor in Mus musculus albino Swiss-Webster (mouse) brain relative to ryanodine
Musca domestica [2] = test: Toxicity against SCR-susceptible Musca domestica (house fly) assessed as immobility compound administered by intrathoracic injection 1 to 2 hr after piperonyl butoxide treatment measured 4 hr post compound treatment relative to ryanodine; type: functional
In short: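 Adult female flies pretreated with piperonyl butoxide (5 μg in 0.5 μL acetone, ventral abdomen); 1-2 h later, 0.22 μL ryanoid in DMSO injected into the thorax. Knockdown scored at 4 h and KD50 derived. Ten flies per dose, 1.50-2-fold dose steps, two or more experiments (or single determinations where estimated).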

[3] = target: Ryanodine receptor 1 (Oryctolagus cuniculus) (UniProt P11716); test: Displacement of [3H]ryanodine from Ca2+-ryanodine receptor in Oryctolagus cuniculus (rabbit) skeletal muscle sarcoplasmic reticulum after 2 hr by competitive inhibition assay relative to ryanodine
Chain of Ryanodine receptor 1 (Oryctolagus cuniculus) (P11716 whole entry): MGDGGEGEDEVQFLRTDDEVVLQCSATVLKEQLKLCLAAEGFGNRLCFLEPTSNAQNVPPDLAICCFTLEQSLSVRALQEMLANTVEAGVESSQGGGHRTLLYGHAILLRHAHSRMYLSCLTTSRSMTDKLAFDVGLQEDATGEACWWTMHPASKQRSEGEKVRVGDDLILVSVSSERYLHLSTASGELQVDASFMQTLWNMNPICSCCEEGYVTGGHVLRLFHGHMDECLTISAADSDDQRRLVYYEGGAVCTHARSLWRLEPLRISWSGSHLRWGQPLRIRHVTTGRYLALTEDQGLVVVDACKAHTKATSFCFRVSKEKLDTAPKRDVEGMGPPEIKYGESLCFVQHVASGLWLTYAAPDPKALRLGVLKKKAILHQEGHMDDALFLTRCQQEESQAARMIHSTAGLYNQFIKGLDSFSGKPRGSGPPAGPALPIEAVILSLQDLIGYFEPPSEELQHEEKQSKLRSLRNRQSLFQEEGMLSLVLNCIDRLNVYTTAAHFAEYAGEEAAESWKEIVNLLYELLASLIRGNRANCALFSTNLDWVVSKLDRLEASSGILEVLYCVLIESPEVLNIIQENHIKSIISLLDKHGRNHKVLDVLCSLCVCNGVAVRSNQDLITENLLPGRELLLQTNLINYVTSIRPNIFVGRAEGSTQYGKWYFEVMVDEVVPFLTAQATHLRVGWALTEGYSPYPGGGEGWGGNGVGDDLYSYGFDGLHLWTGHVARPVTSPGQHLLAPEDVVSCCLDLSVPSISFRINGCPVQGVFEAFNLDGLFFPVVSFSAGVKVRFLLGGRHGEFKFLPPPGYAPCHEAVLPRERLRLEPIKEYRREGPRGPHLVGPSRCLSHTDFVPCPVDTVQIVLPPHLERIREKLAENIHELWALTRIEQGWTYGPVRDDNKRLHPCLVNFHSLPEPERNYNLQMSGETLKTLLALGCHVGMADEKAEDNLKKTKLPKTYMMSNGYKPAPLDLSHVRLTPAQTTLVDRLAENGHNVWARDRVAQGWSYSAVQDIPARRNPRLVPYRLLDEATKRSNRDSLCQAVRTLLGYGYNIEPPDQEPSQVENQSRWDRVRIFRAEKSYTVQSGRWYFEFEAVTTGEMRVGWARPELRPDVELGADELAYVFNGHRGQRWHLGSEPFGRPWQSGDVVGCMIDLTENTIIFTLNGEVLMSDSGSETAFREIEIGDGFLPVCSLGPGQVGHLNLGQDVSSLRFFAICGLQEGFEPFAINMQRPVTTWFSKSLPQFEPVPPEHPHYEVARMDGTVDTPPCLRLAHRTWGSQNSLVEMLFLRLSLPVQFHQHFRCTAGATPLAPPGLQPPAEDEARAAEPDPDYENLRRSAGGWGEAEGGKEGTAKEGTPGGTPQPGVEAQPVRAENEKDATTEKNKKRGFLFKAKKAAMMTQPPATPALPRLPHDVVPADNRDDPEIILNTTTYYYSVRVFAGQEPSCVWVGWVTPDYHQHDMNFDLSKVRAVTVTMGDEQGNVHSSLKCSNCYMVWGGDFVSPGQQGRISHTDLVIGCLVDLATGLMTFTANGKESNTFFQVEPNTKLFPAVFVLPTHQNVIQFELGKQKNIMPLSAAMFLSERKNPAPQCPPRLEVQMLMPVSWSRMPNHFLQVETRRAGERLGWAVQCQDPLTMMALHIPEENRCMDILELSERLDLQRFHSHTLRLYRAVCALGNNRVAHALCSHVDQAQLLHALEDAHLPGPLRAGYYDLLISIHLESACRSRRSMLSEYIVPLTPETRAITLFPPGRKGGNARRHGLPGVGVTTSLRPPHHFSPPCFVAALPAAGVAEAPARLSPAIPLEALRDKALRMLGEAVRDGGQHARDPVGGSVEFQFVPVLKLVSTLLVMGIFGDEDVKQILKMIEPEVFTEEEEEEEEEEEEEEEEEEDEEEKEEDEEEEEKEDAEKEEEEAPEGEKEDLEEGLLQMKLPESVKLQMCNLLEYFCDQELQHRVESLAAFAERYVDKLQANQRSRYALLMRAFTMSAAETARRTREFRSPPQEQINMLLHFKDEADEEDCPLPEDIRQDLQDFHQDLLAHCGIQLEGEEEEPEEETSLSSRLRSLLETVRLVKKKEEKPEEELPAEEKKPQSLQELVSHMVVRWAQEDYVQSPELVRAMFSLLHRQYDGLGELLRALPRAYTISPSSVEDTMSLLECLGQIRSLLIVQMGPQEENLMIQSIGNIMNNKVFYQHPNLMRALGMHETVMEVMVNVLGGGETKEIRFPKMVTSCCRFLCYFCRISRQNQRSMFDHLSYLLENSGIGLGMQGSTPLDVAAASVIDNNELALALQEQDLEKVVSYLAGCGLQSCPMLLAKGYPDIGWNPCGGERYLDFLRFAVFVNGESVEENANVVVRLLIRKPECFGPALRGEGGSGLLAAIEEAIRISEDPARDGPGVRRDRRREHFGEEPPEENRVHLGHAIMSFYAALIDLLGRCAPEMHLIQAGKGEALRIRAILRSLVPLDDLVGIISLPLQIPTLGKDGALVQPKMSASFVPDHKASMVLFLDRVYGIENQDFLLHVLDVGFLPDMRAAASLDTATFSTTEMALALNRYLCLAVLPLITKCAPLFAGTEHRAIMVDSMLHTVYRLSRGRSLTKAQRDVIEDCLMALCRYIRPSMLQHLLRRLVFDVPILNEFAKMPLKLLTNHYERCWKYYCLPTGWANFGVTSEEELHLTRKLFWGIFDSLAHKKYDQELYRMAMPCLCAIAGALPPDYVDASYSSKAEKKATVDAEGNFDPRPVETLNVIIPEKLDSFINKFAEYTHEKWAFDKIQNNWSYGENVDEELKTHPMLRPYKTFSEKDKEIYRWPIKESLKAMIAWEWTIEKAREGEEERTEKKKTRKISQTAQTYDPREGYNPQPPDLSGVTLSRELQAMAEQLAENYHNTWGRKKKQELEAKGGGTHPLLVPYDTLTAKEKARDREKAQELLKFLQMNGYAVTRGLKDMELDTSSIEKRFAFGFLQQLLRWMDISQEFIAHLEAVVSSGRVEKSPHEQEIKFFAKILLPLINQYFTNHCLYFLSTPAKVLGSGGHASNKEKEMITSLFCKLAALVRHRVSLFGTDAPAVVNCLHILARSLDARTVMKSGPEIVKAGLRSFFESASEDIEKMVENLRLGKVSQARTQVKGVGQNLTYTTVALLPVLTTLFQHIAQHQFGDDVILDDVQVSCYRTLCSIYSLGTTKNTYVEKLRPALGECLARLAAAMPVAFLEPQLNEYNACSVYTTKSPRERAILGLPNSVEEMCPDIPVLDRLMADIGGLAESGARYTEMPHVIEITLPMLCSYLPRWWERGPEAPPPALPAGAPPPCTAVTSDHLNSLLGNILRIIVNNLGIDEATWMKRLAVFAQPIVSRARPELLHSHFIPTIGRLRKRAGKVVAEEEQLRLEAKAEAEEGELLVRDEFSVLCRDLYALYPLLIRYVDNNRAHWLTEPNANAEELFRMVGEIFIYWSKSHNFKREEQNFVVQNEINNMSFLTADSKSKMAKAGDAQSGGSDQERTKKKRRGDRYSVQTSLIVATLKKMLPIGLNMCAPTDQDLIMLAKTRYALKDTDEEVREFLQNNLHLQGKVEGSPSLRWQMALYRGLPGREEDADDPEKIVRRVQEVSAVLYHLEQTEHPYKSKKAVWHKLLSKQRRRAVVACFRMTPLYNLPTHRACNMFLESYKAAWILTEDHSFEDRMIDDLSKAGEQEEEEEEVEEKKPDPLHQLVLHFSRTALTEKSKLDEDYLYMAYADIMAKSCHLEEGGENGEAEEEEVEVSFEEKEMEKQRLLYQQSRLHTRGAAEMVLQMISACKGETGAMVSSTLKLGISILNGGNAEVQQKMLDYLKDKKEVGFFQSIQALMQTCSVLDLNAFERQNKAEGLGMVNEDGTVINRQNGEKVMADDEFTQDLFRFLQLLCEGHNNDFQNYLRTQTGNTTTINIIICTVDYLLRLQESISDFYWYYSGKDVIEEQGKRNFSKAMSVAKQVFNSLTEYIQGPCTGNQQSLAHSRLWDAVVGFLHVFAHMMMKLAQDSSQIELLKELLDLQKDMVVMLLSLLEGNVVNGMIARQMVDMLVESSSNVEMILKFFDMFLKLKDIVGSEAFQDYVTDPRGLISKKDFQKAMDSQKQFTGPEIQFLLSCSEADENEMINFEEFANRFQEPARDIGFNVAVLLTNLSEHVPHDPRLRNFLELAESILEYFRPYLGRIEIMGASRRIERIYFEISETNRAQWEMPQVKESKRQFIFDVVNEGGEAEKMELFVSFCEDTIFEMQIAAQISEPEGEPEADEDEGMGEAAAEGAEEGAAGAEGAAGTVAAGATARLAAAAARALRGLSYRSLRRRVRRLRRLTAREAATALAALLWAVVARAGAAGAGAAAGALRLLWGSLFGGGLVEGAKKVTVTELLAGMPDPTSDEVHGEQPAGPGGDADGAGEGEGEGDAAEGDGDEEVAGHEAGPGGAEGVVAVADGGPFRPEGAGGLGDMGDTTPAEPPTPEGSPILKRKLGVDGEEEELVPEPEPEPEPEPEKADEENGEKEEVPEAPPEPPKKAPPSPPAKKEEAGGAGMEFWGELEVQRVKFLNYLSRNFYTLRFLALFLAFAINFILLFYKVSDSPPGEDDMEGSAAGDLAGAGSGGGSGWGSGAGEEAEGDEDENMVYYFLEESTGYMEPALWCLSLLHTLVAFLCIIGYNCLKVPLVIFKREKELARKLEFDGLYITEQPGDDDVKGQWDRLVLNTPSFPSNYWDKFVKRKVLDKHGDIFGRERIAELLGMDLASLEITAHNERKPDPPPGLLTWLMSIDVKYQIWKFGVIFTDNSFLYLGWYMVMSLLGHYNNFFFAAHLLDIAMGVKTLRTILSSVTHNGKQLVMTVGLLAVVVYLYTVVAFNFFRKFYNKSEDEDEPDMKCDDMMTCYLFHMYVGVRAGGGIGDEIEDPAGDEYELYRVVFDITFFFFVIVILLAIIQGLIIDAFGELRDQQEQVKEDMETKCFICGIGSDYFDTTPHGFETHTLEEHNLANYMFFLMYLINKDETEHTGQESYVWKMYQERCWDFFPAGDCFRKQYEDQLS
In short: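 No ATP. […] Ryanoid given in DMSO (1% final). Glass-fiber filtration; three washes with ice-cold buffer a using Tris HCl instead of Hepes. Nonspecific binding with 10 μM dehydroryanodine. IC50 calculated by LIGAND; duplicate experiments.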

Musca domestica [4] = test: Toxicity against SCR-susceptible Musca domestica (house fly) assessed as mortality compound administered by intrathoracic injection 1 to 2 hr after piperonyl butoxide treatment measured 24 hr post compound treatment relative to ryanodine; type: functional
[5] = target: Ryanodine receptor 1 (Oryctolagus cuniculus) (UniProt P11716); test: Displacement of [3H]ryanodine from Ca2+-ryanodine receptor in Oryctolagus cuniculus (rabbit) skeletal muscle sarcoplasmic reticulum after 1 hr by competitive inhibition assay in presence of ATP relative to ryanodine
In short: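 Unlabeled ryanoid introduced in DMSO (1% final) before incubation. Filtration, washes in 150 mM KCl/10 mM Hepes pH 7.4. Nonspecific binding: 10 μM dehydroryanodine. IC50 from LIGAND; duplicate experiments.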

[6] = Toxicity in ip dosed Mus musculus albino Swiss-Webster (mouse) […]; type: organism-based; settings: in vivo
In short: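 Male albino Swiss-Webster mice, 18–22 g; ryanoid given ip in methoxytriglycol (50 μL); mortality read at 24 h.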

Ryanodine receptor 3 = Ryanodine receptor 3 (Mus musculus, UniProt A2AGL3); test: Binding affinity to ryanodine receptor in Mus musculus albino Swiss-Webster (mouse) brain

CC(C)[C@@]1(O)[C@@H](OC(=O)c2ccc[nH]2)[C@@]2(O)[C@@]3(C)C[C@]4(O)O[C@@]5([C@H](O)[C@@H](CSC(C)(C)C)CC[C@]35O)[C@@]2(O)[C@]14C showed a Ratio [1] of 0.41 and a Ratio (Musca domestica [2]) of 2.

Work on CO/N=C1/[C@H](OC(=O)c2ccc[nH]2)[C@](O)(C(C)C)[C@@]2(C)C(=O)[C@]34O[C@@]2(O)C[C@@]1(C)[C@@]3(O)CC[C@H](C)[C@H]4O yielded a Ratio [1] of 0.7, a Ratio [3] of 0.75 and a Ratio (Musca domestica [2]) of 10. For the same compound, the Ratio (Musca domestica [4]) was 12 and the Ratio [5] was 0.86.

Work on CC(C)[C@@]1(O)[C@@H](OC(=O)c2ccc[nH]2)[C@]2(NO)O[C@@]3(O)[C@]45O[C@@](O)(C[C@@]2(C)[C@@]4(O)CC[C@H](C)[C@H]5O)[C@]31C yielded a Ratio [1] of 21, a Ratio [3] of 14 and a Ratio (Musca domestica [2]) of 270. The Ratio (Musca domestica [4]) was 200 and the Ratio [5] was 29.

For CC(C)[C@@]1(O)[C@@H](OC(=O)c2ccc[nH]2)C(=O)[C@@]2(C)C[C@]3(O)O[C@]4(C(=O)[C@]13C)[C@H](O)[C@@H](C)CC[C@@]42O [4,12-SECO-4,12-DIOXORYANODIN], the Ratio [3] was 1.6, the Ratio (Musca domestica [2]) was 0.85 and the Ratio (Musca domestica [4]) was 2. It also gave a Ratio [5] of 1.8.

CC(C)[C@@]1(O)[C@@H](OC(=O)c2ccc[nH]2)[C@]2(NOCc3ccccc3)O[C@@]3(O)[C@]45O[C@@](O)(C[C@@]2(C)[C@@]4(O)CC[C@H](C)[C@H]5O)[C@]31C gave a Ratio [1] of 8.3, a Ratio [3] of 13 and a Ratio (Musca domestica [2]) of 2. It also gave a Ratio [5] of 21.

CON[C@@]12O[C@@]3(O)[C@]45O[C@@](O)(C[C@@]1(C)[C@@]4(O)CC[C@H](C)[C@H]5O)[C@@]3(C)[C@@](O)(C(C)C)[C@H]2OC(=O)c1ccc[nH]1 showed a Ratio [1] of 27, a Ratio [3] of 23 and a Ratio (Musca domestica [2]) of 13. The Ratio (Musca domestica [4]) was 8 and the Ratio [5] was 23.

For C=C1CC[C@]2(O)[C@]3(C)C[C@]4(O)O[C@@]2([C@@H]1O)[C@]1(NNC(N)=O)O[C@@]3(O)[C@H](OC(=O)c2ccc[nH]2)[C@](O)(C(C)C)[C@@]14C, the Ratio [3] was 6.1, the Ratio (Musca domestica [2]) was under 4 and the Ratio [5] was 4.4.

In the case of CCCSC[C@H]1CC[C@]2(O)[C@]3(C)C[C@]4(O)O[C@@]2([C@@H]1O)[C@]1(O)[C@@]3(O)[C@H](OC(=O)c2ccc[nH]2)[C@](O)(C(C)C)[C@@]14C, the Ratio [1] is reported as 0.88, the Ratio (Musca domestica [2]) is reported as 4 and the Ratio (Musca domestica [4]) is reported as 6.

For C=C1CC[C@]2(O)[C@]3(C)C[C@]4(O)O[C@@]2([C@@H]1O)[C@]1(O)O[C@@]3(NNC(N)=O)[C@H](OC(=O)c2ccc[nH]2)[C@](O)(C(C)C)[C@@]14C, the Ratio [3] was 10, the Ratio (Musca domestica [2]) was 10 and the Ratio (Musca domestica [4]) was 6. For the same compound, the Ratio [5] was 6.6.

Compound CC(C)[C@@]1(O)[C@@H](OC(=O)c2ccc[nH]2)/C(=N/O)[C@@]2(C)C[C@]3(O)O[C@]4(C(=O)[C@]13C)[C@H](O)[C@@H](C)CC[C@@]42O has a Ratio [1] of 0.78, a Ratio [3] of 0.76 and a Ratio (Musca domestica [2]) of 2.7. The Ratio (Musca domestica [4]) was 6 and the Ratio [5] was 0.88.

C=C1CC[C@]2(O)[C@]3(C)C[C@]4(O)O[C@@]2([C@@H]1O)[C@]1(O)O[C@@]3(NN)[C@H](OC(=O)c2ccc[nH]2)[C@](O)(C(C)C)[C@@]14C gave a Ratio [1] of 14, a Ratio [3] of 11 and a Ratio (Musca domestica [2]) of 50. It also gave a Ratio (Musca domestica [4]) of 60 and a Ratio [5] of 14.

CC(C)[C@@]1(O)[C@@H](OC(=O)c2ccc[nH]2)[C@]2(NO)O[C@H]3[C@]45O[C@@](O)(C[C@@]2(C)[C@@]4(O)CC[C@H](C)[C@H]5O)[C@]31C gave a Ratio [1] of 43, a Ratio [3] of 50 and a Ratio (Musca domestica [2]) of 200. It also gave a Ratio (Musca domestica [4]) of 100 and a Ratio [5] of 67.

For C=C1CC[C@@]2(O)[C@]3(O[C@@]4(O)C[C@]2(C)C(=O)[C@H](OC(=O)c2ccc[nH]2)[C@](O)(C(C)C)[C@@]4(C)C3=O)[C@@H]1O [4,12-SECO-4,12-DIOXODEHYDRORYANODIN], the Ratio [1] was 1.1, the Ratio [3] was 0.79 and the Ratio (Musca domestica [2]) was 4. The Ratio (Musca domestica [4]) was 4 and the Ratio [5] was 0.97.

C=C1CC[C@]2(O)[C@]3(C)C[C@]4(O)O[C@@]2([C@@H]1O)[C@]1(O)O[C@@]3(NNC(=O)c2ccccc2)[C@H](OC(=O)c2ccc[nH]2)[C@](O)(C(C)C)[C@@]14C showed a Ratio (Musca domestica [2]) of 13, a Ratio (Musca domestica [4]) of 40 and a Ratio [5] of 6.5.

C=C1CC[C@]2(O)[C@]3(C)C[C@]4(O)O[C@@]2([C@@H]1O)[C@]1(O)[C@@]3(O)[C@H](OC(=O)c2ccc[nH]2)[C@](O)(C(C)C)[C@@]14C [DEHYDRORYANODINE] showed a Ratio [1] of 77, a Ratio [3] of 91 and a Ratio (Musca domestica [2]) of 90. The Ratio (Musca domestica [4]) was 136 and the Ratio [5] was 112.

Work on CC(C)[C@@]1(O)[C@@H](OC(=O)c2ccc[nH]2)[C@@H]2O[C@@]3(O)[C@]45O[C@@](O)(C[C@@]2(C)[C@@]4(O)CC[C@H](C)[C@H]5O)[C@]31C yielded a Ratio [1] of 21, a Ratio [3] of 28 and a Ratio (Musca domestica [2]) of 27. It also gave a Ratio (Musca domestica [4]) of 40 and a Ratio [5] of 19.

For CC(C)[C@@]1(O)[C@@H](OC(=O)c2ccc[nH]2)[C@]2(O)O[C@H]3[C@]45O[C@@](O)(C[C@@]2(C)[C@@]4(O)CC[C@H](C)[C@H]5O)[C@]31C, the Ratio [1] was 54, the LD50 [6] was 0.15 mg/kg and the Ratio [3] was 62. The Ratio (Musca domestica [2]) was 270, the Ratio (Musca domestica [4]) was 120 and the Ratio [5] was 64.

With CC(C)[C@@]1(O)[C@@H](OC(=O)c2ccc[nH]2)[C@@]2(O)[C@@]3(C)C[C@]4(O)O[C@@]5([C@H](O)[C@@H](CSCCO)CC[C@]35O)[C@@]2(O)[C@]14C the Ratio [1] was 0.86, the Ratio (Musca domestica [2]) was 5 and the Ratio (Musca domestica [4]) was 6.

For C=C1CC[C@]2(O)[C@]3(C)C[C@]4(O)O[C@@]2([C@@H]1O)[C@]1(NNc2ccccc2)O[C@@]3(O)[C@H](OC(=O)c2ccc[nH]2)[C@](O)(C(C)C)[C@@]14C, the Ratio [1] was 3.3, the Ratio [3] was 2.6 and the Ratio (Musca domestica [2]) was under 1.3. For the same compound, the Ratio (Musca domestica [4]) was under 3 and the Ratio [5] was 3.

C=C1CC[C@]2(O)[C@]3(C)C[C@]4(O)O[C@@]2([C@@H]1O)[C@]1(O)O[C@@]3(NNc2ccccc2)[C@H](OC(=O)c2ccc[nH]2)[C@](O)(C(C)C)[C@@]14C showed a Ratio [1] of 2.5, a Ratio [3] of 5.4 and a Ratio (Musca domestica [2]) of under 2. For the same compound, the Ratio [5] was 6.1.

For C=C1CC[C@]2(O)[C@]3(C)C[C@]4(O)O[C@@]2([C@@H]1O)[C@]1(/N=N/c2ccccc2)O[C@@]3(O)[C@H](OC(=O)c2ccc[nH]2)[C@](O)(C(C)C)[C@@]14C, the Ratio [1] was 3.6, the Ratio [3] was 4.7 and the Ratio (Musca domestica [2]) was 6. The Ratio [5] was 6.3.

Work on CC(C)[C@@]1(O)[C@@H](OC(=O)c2ccc[nH]2)/C(=N/OCc2ccccc2)[C@@]2(C)C[C@]3(O)O[C@]4(C(=O)[C@]13C)[C@H](O)[C@@H](C)CC[C@@]42O yielded a Ratio [1] of 0.94, a Ratio [3] of 1.3 and a Ratio (Musca domestica [2]) of 0.8. For the same compound, the Ratio (Musca domestica [4]) was 1 and the Ratio [5] was 2.1.

With CON[C@@]12O[C@H]3[C@]45O[C@@](O)(C[C@@]1(C)[C@@]4(O)CC[C@H](C)[C@H]5O)[C@@]3(C)[C@@](O)(C(C)C)[C@H]2OC(=O)c1ccc[nH]1 the Ratio [1] was 28, the Ratio [3] was 20 and the Ratio (Musca domestica [2]) was 7. It also gave a Ratio (Musca domestica [4]) of 20 and a Ratio [5] of 34.

Work on CC(C)[C@@]1(O)[C@@H](OC(=O)c2ccc[nH]2)[C@@H](O)[C@@]2(C)C[C@]3(O)O[C@@]4([C@H](O)[C@@H](C)CC[C@@]42O)[C@@H](O)[C@]13C yielded a Ratio [1] of 5.4, a Ratio [3] of 4.7 and a Ratio [5] of 5.3.

For CC(C)[C@@]1(O)[C@@H](OC(=O)c2ccc[nH]2)[C@]2(O)O[C@@]3(NO)[C@]45O[C@@](O)(C[C@@]2(C)[C@@]4(O)CC[C@H](C)[C@H]5O)[C@]31C, the Ratio [1] was 11, the Ratio [3] was 9 and the Ratio (Musca domestica [2]) was 20. It also gave a Ratio (Musca domestica [4]) of 12 and a Ratio [5] of 11.

CON[C@@]12O[C@@]3(O)[C@H](OC(=O)c4ccc[nH]4)[C@](O)(C(C)C)[C@]1(C)[C@]1(O)C[C@@]3(C)[C@@]3(O)CC[C@H](C)[C@@H](O)[C@@]32O1 showed a Ratio (Musca domestica [2]) of 1.3 and a Ratio (Musca domestica [4]) of 2.

Compound CC(C)[C@@]1(O)[C@@H](OC(=O)c2ccc[nH]2)[C@@]2(O)[C@@]3(C)C[C@]4(O)O[C@@]5([C@H](O)[C@@H](C)CC[C@]35O)[C@@]2(O)[C@@]14C [RYANODINE] has an LD50 [6] of 0.49 mg/kg and an IC50 (Ryanodine receptor 3) of 3.3 nM.

Work on CC(C)[C@@]1(O)[C@@H](OC(=O)c2ccc[nH]2)C(=O)[C@@]2(C)C[C@]3(O)O[C@]4(/C(=N\O)[C@]13C)[C@H](O)[C@@H](C)CC[C@@]42O yielded a Ratio [1] of 1.9, a Ratio [3] of 1.7 and a Ratio (Musca domestica [2]) of 8. For the same compound, the Ratio (Musca domestica [4]) was 30 and the Ratio [5] was 3.1.
